Source: ChEMBL document CHEMBL4765423, “Antikinetoplastid SAR study in 3-nitroimidazopyridine series: Identification of a novel non-genotoxic and potent anti-T. b. brucei hit-compound with improved pharmacokinetic properties” (Eur J Med Chem, 2020)
In brackets after ≈: the same amount, converted by molar mass.

How the values were obtained:
[1] = Cytotoxicity against human HepG2 cells assessed as reduction in cell viability after 72 hrs by MTT assay; assay type: cell-based
In short: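 MTT was applied at 0.5 mg/mL for 2 h, formazan was dissolved in DMSO, and absorbance read at 570 nm with a 630 nm reference. Doxorubicin was the positive control. CC50 was taken from the dose-response curve, as the mean of three experiments.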

Leishmania donovani = test: Antileishmanial activity against Leishmania donovani MHOM/IN/00/DEVI promastigotes assessed as inhibition of parasitic metabolic activity measured after 72 hrs by MTT assay; assay type: functional, organism-based
In short: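 Log-phase promastigotes at 10⁶/mL were grown in Schneider's medium with 20% FCS at 27 °C. Compound was added from DMSO stock (final <0.5% v/v), in duplicate, for 72 h. Metabolic activity was read by MTT (4 h, 27 °C) and absorbance at 570 nm. EC50 came from non-linear dose-response regression, as the mean of ≥3 independent experiments.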

[2] = Selectivity index, ratio of CC50 for human HepG2 cells to EC50 for antileishmanial activity against Leishmania donovani MHOM/IN/00/DEVI promastigotes; assay type: toxicity; settings: read-out: Ratio CC50/EC50
Leishmania infantum = test: Antileishmanial activity against Leishmania infantum MHOM/MA/67/ITMAP-263 axenic amastigotes assessed as inhibition of parasitic metabolic activity incubated for 48 hrs by steady Glow reagent based luminescence assay; assay type: functional, organism-based; settings: MHOM/MA/67/ITMAP-263, 48 h
In short: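 Luciferase-expressing promastigotes were acidified (pH 5.4, 24 h, 24 °C) and then held 24 h at 37 °C to give axenic amastigotes. These were used at 2×10⁶/mL with compound (DMSO <0.5%), in duplicate, for 48 h at 37 °C. Luciferase luminescence was read. EC50 came from non-linear regression, as the mean of three independent experiments.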

[3] = Selectivity index, ratio of CC50 for human HepG2 cells to EC50 for antileishmanial activity against Leishmania infantum MHOM/MA/67/ITMAP-263 axenic amastigotes; assay type: toxicity; settings: read-out: Ratio CC50/EC50
[4] = tested on: Trypanosoma brucei brucei; test: Antitrypanosomal activity against bloodstream form Trypanosoma brucei brucei AnTat 1.9 trypomastigotes assessed as reduction in parasite viability incubated for 69 hrs by Alamar Blue dye based assay; assay type: functional, organism-based; settings: AnTat 1.9, 69 h
In short: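 BSF parasites were cultured in MEM/Baltz medium with 20% heat-inactivated horse serum, mercaptoethanol, L-cysteine and bathocuproine, at 37 °C and 5% CO₂. Cells were seeded at 2000 parasites/100 µL with compound from DMSO, in duplicate, for 69 h. Alamar Blue was added for 5 h and fluorescence read (ex 530/em 590 nm). EC50 came from non-linear regression over three independent experiments.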

[5] = Selectivity index, ratio of CC50 for human HepG2 cells to EC50 for Trypanosoma brucei brucei trypomastigotes AnTat 1.9; assay type: toxicity; settings: read-out: Ratio CC50/EC50
[6] = tested on: Trypanosoma brucei brucei; test: Antitrypanosomal activity against blood stream form of wild type Trypanosoma brucei brucei S427 trypomastigotes assessed as inhibition of parasite growth; assay type: functional, organism-based
In short: (§1)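 Bloodstream-form single marker S427 (T7RPOL TETR NEO) grown at 37 °C in HMI9-T with 2.5 µg/mL G418. The NTR1-overexpressing line is additionally kept in 2.5 µg/mL phleomycin and induced with 1 µg/mL tetracycline 48 h before testing.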

[7] = tested on: Trypanosoma brucei brucei; test: Antitrypanosomal activity against blood stream form of Trypanosoma brucei brucei S427 trypomastigotes overexpressing NTR1 assessed as inhibition of parasite growth; assay type: functional, organism-based; in short: as §1
[8] = tested on: Trypanosoma brucei brucei; test: Selectivity index, ratio of EC50 for antitrypanosomal activity against blood stream form of wild type Trypanosoma brucei brucei S427 trypomastigotes to EC50 for antitrypanosomal activity against blood stream form of Trypanosoma brucei brucei S427 trypomastigotes overexpressing NTR1; assay type: functional
[9] = tested on: Trypanosoma brucei brucei; test: Potency index, ratio of nifurtimox EC50 to compound EC50 for antitrypanosomal activity against blood stream form of wild type Trypanosoma brucei brucei S427 trypomastigotes; assay type: functional
Albumin = Albumin (Homo sapiens, UniProt P02768); test: Binding affinity to human albumin incubated for 4 hrs by LC-MS analysis; assay type: ADME; settings: read-out: PB (converted)
Albumin, sequence (P02768 whole entry): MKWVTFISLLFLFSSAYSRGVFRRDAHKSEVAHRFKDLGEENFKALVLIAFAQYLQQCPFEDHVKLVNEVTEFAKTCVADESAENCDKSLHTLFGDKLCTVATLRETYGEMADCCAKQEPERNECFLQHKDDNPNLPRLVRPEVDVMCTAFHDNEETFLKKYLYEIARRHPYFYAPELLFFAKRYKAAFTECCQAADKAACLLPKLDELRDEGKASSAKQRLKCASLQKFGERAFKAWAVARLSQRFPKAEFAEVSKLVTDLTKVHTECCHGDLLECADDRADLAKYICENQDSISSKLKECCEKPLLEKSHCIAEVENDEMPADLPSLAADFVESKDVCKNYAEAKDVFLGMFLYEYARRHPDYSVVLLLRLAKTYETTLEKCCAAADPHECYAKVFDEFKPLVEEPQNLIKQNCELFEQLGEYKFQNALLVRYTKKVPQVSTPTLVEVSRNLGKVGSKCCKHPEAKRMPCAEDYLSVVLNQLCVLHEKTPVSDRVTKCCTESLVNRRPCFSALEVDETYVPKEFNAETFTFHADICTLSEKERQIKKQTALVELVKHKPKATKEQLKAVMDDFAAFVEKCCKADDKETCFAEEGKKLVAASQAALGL

[10] = Microsomal stability in CD-1 mouse liver microsomes assessed as half life in presence of NADP measured up to 40 mins by LC-MS analysis; assay type: ADME, Microsome
In short: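 Compound was incubated in duplicate with female CD-1 mouse microsomes at 37 °C in 50 mM phosphate, pH 7.4. An NADP-regenerating system was present (MgCl₂ 5 mM, NADP 1 mM, G6PDH 0.4 U/mL, G6P 5 mM).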

[11] = Thermodynamic solubility of the compound in phosphate buffer at pH 7.4 incubated for 24 hrs under shaking condition by shake flask method; assay type: physicochemical; settings: read-out: Therm_solubility
In short: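 The miniaturized shake-flask method used 20 mM DMSO stock diluted into phosphate buffer at pH 7.4 (n = 4). Tubes were shaken 24 h at room temperature and centrifuged. Supernatant was mixed 1:1 with acetonitrile and quantified by UV, with calibration at 370 nm.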

[12] = Permeability of the compound in pH 7.4 Prisma HT buffer at 100 uM incubated for 4 hrs by PAMPA-BBB assay method
[13] = Cmax in Swiss mouse at 100 mg/kg, po by LC-MS/MS analysis; assay type: ADME, organism-based; parameters: route oral, dose 100 mg/kg; settings: in vivo
In short: (§2)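 Mice were given oral doses of 100 mg/kg. Plasma Cmax, Tmax, half-life, AUC0-inf and clearance were derived from this.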

[14] = Tmax in Swiss mouse at 100 mg/kg, po by LC-MS/MS analysis; assay type: ADME, organism-based; settings: in vivo; in short: as §2
[15] = Half life in Swiss mouse at 100 mg/kg, po by LC-MS/MS analysis; assay type: ADME, organism-based; settings: in vivo; in short: as §2
[16] = AUC (0 to infinity) in Swiss mouse at 100 mg/kg, po by LC-MS/MS analysis; assay type: ADME, organism-based; parameters: time infinity, route oral, dose 100 mg/kg; settings: in vivo; in short: as §2
[17] = Clearance in Swiss mouse at 100 mg/kg, po by LC-MS/MS analysis; assay type: ADME, organism-based; settings: in vivo; in short: as §2
[18] = Toxicity in orally dosed Swiss mouse administered once daily for 5 days; assay type: organism-based; settings: in vivo, po, time 5 day
In short: (§3)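 Four mice received compound at 100 mg/kg by oral gavage once daily for 5 days, followed by a follow-up period.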

[19] = Toxicity in Swiss mouse assessed as lesions on kidney at 100 mg/kg, po administered once daily for 5 days; assay type: organism-based; settings: in vivo, 120 h, time 5 day; in short: as §3
[20] = Toxicity in Swiss mouse assessed as lesions on liver at 100 mg/kg, po administered once daily for 5 days; assay type: organism-based; settings: in vivo, 120 h, time 5 day; in short: as §3
[21] = Toxicity in Swiss mouse assessed as lesions on brain at 100 mg/kg, po administered once daily for 5 days; assay type: organism-based; settings: in vivo, 120 h, time 5 day; in short: as §3
[22] = Toxicity in Swiss mouse assessed as lesions on heart at 100 mg/kg, po administered once daily for 5 days; assay type: organism-based; settings: in vivo, 120 h, time 5 day; in short: as §3
[23] = Toxicity in Swiss mouse assessed as lesions on lung at 100 mg/kg, po administered once daily for 5 days; assay type: organism-based; settings: in vivo, 120 h, time 5 day; in short: as §3
CHO-K1 = test: Genotoxicity in CHOK1 cells assessed as increase in micronucleated cells at 0.01 to 0.5 mM in presence or absence of S9 fraction measured after 3 hrs by Giemsa staining based micronucleus assay; assay type: toxicity, cell-based, Cricetulus griseus; settings: chinese hamster, cho-k1, 3 h, 500 µM, dose 0.01-0.5 mM
In short: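 CHO-K1 cells in McCoy's 5A were exposed 3 h to 0.01–0.5 mM compound, with or without 10% S9 mix, in duplicate. Cells then received cytochalasin B (3 µg/mL) for 21 h and were methanol-fixed and Giemsa-stained. Micronuclei were scored in 1000 binucleated cells per well, and CBPI and cytostasis were also determined. A χ² test was run against the negative control.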

HepG2 = test: Genotoxicity in human HepG2 cells assessed as induction of DNA damage at 5 to 20 uM incubated for 2 to 72 hrs by alkaline comet assay; assay type: toxicity, cell-based; settings: hepg2, 20 µM, dose lower 5 µM, time lower 2 hrs, dose upper 20 µM, time upper 72 hrs
In short: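 HepG2 cells were exposed to 5, 10 and 20 µM compound for 2, 24 or 72 h. Methyl methanesulfonate was the positive control, and read-out was % DNA in tail.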

[24] = Aqueous solubility of compound; assay type: physicochemical; settings: buffer
[25] = Electrochemical behavior of the compound assessed as redox potential corrected toward normal hydrogen electrode by cyclic voltammetry

## CS(=O)(=O)Cc1nc2c(Br)cc(Cl)cn2c1[N+](=O)[O-]
[1]
  CC50 at 72 h: 45000 nM
Leishmania donovani
  EC50: 5700 nM
[2]
  selectivity ratio: 7.9
Leishmania infantum
  EC50: > 25000 nM
[3]
  selectivity ratio: < 1.8
[4]
  EC50: 17 nM
[5]
  selectivity ratio: 2650
[6]
  EC50: 65 nM
[7]
  EC50: 16 nM
[8]
  Ratio EC50: 4
[9]
  Ratio EC50: 30
Albumin
  fraction unbound at 4 h: 0.231
[10]
  half-life: > 0.667 h
[11]
  solubility thermodynamic at 24 h: 25.8 µM (≈ 9.51 µg/mL)
[12]
  Papp at 4 h, 100 µM: 8.42 ×10⁻⁶ cm/s
[13]
  Cmax: 741 ng/mL
[14]
  Tmax: 5 h
[15]
  half-life: 7.7 h
[16]
  AUC(0-inf): 7060 ng·h/mL
[17]
  CL/F: 0.0085 mL/min
[18]
  NOAEL at 120 h: 100 mg/kg/day
[19]
  Activity: Non-Toxic
[20]
  Activity: Non-Toxic
[21]
  Activity: Non-Toxic
[22]
  Activity: Non-Toxic
[23]
  Activity: Non-Toxic
CHO-K1
  Activity: Non-Toxic
HepG2
  Activity: Non-Toxic
[24]
  solubility: Soluble
[25]
  Activity: -0.6 V
